Measurements gathered from unrelated publications.
Protocols differ between the studies behind these lines.
Effect on: microbial growth

SMILES | organism | test | test system | conditions | MIC
CC1=NN(CNc2ccc(Cl)cc2)C(=O)C1=NNn1c(-c2ccccc2)nc2ccccc2c1=O | Aspergillus niger | broth dilution |  |  | 51.5 µM
CCCCCCCCCCCCN1CCNCC1 | Lodderomyces parapsilosis |  | ATCC22019 |  | 1.95 µg/mL
O=c1[nH]c(NCc2ccc(Cl)c(Cl)c2)nc2ncn(CCCCCN3CCOCC3)c12 | Bacteroides fragilis | agar dilution |  | 48 h | > 32 µg/mL
Cc1ccc(C)n1-c1ccc(C(=O)NNC=O)cc1 | Aspergillus niger | broth dilution | ATCC6275 |  | 250 µg/mL
CCCCCCCCN1CCNCC1 | Lodderomyces parapsilosis | broth dilution | ATCC22019 | 48 h | > 31.3 µg/mL
Cc1ccc(C)n1-c1ccc(-c2nnc(-c3ccc(N(C)C)cc3)[nH]2)cc1 | Aspergillus niger | broth dilution | ATCC6275 |  | 62.5 µg/mL
CCOc1ccc(-c2nc3ccccc3n2Cc2ccccc2)cc1 | Aspergillus niger |  | ATCC16404 |  | 256 µg/mL
CC[C@H](C)C[C@H](C)CCCCCCCCC(=O)N[C@H]1C[C@@H](O)[C@@H](NCCN)NC(=O)[C@@H]2[C@@H](O)CCN2C(=O)[C@H]([C@H](O)CCN)NC(=O)[C@H]([C@H](O)[C@@H](O)c2ccc(O)cc2)NC(=O)[C@@H]2C[C@@H](O)CN2C(=O)[C@H]([C@@H](C)O)NC1=O | Lodderomyces parapsilosis | broth dilution | ATCC22019 | 48 h | 1.95 µg/mL
Cc1ccc2nc(-c3cccc(O)c3)[nH]c2c1 | Aspergillus niger |  | ATCC16404 |  | 128 µg/mL
CCCCCCCCCCCCCN1CCN(CC(O)(Cn2cncn2)c2ccc(F)cc2F)CC1 (stereo not shown) | Lodderomyces parapsilosis | broth dilution | ATCC22019 | 48 h | < 0.24 µg/mL
O=C1NN=C(N=Cc2ccc(O)c(O)c2)C1=NNn1c(-c2ccccc2)nc2ccccc2c1=O | Aspergillus niger | broth dilution |  |  | 107 µM
Cc1ccc2nc(-c3ccc([N+](=O)[O-])cc3)n(Cc3ccccc3)c2c1 | Aspergillus niger |  | ATCC16404 |  | 256 µg/mL
OC(CN1CCOCC1)(Cn1cncn1)c1ccc(F)cc1F (stereo not shown) | Lodderomyces parapsilosis | broth dilution | ATCC22019 | 48 h | 31.3 µg/mL
Cc1ccc2nc(-c3ccccc3O)[nH]c2c1 | Aspergillus niger |  | ATCC16404 |  | 512 µg/mL
Cc1cc(C)n(C(=O)c2ccc(-n3c(C)ccc3C)cc2)n1 | Aspergillus niger | broth dilution | ATCC6275 |  | > 500 µg/mL
c1ccc2c(-c3nc4ccccc4[nH]3)c3ccccc3cc2c1 | Aspergillus niger |  | ATCC16404 |  | 256 µg/mL
CCCCCCCCN1CCN(CC(O)(Cn2cncn2)c2ccc(F)cc2F)CC1 (stereo not shown) | Lodderomyces parapsilosis | broth dilution | ATCC22019 | 48 h | 0.03 µg/mL
Cc1ccc2nc(-c3ccc([N+](=O)[O-])cc3)n(Cc3ccccc3Cl)c2c1 | Aspergillus niger |  | ATCC16404 |  | 128 µg/mL
Fc1ccc(C2(Cn3cncn3)CO2)c(F)c1 (stereo not shown) | Lodderomyces parapsilosis | broth dilution | ATCC22019 | 48 h | > 31.3 µg/mL
O=c1[nH]c(NCc2ccc(Cl)c(Cl)c2)nc2ncn(CCN3CCOCC3)c12 | Bacteroides fragilis | agar dilution |  | 48 h | > 32 µg/mL
C=CCn1c(-c2ccc(Cl)cc2)nc2ccccc21 | Aspergillus niger |  | ATCC16404 |  | 512 µg/mL
CN1CCNCC1 | Lodderomyces parapsilosis | broth dilution | ATCC22019 | 48 h | > 31.3 µg/mL
CC[C@@H]([C@H](C)O)n1ncn(-c2ccc(N3CCN(c4ccc(OC[C@@H]5CO[C@@](Cn6cncn6)(c6ccc(F)cc6F)C5)cc4)CC3)cc2)c1=O | Aspergillus brasiliensis |  | ATCC16404 | 72 h | < 0.3 µM
Cc1ccc2nc(-c3ccc(Cl)cc3)[nH]c2c1 | Aspergillus niger |  | ATCC16404 |  | 256 µg/mL
Cc1ccc(C)n1-c1ccc(-c2nnc(-c3ccccc3[N+](=O)[O-])[nH]2)cc1 | Aspergillus niger | broth dilution | ATCC6275 |  | 31.2 µg/mL
